In ChEMBL document CHEMBL1795219, “4-alkoxy-3-arylfuran-2(5H)-ones as inhibitors of tyrosyl-tRNA synthetase: synthesis, molecular docking and antibacterial evaluation” (Bioorg Med Chem, 2011):
Converted amounts (≈) assume the structure as drawn.

Legend:
[1] = Inhibition of Staphylococcus aureus TyrRS expressed in Escherichia coli using L-[ring-3,5-3H] tyrosine preincubated for 10 mins by scintillation counting
In short: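 Aminoacylation assay with purified TyrRS (0.2 nM). Enzyme preincubated with a range of inhibitor concentrations for 10 min at room temperature, then prewarmed mix added at 37 °C. Final mix: 100 mM Tris/Cl pH 7.9, 50 mM KCl, 16 mM MgCl2, 5 mM ATP, 3 mM DTT, 4 mg/ml E. coli MRE600 tRNA, 10 uM tritiated L-tyrosine. Stopped at intervals in ice-cold 7% TCA, filtered, scintillation counted. Rate linear, under 50% tRNA acylation. IC50 is the concentration halving activity.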

Bacillus subtilis = assay: Antibacterial activity against Bacillus subtilis ATCC 6633 after 24 hrs by MTT colorimetric method; type: functional; details: ATCC 6633, 24 h
Staphylococcus aureus = assay: Antibacterial activity against Staphylococcus aureus ATCC 25923 after 24 hrs by MTT colorimetric method; type: functional; details: ATCC 25923, 24 h
Candida albicans = assay: Antibacterial activity against Candida albicans ATCC 10231 after 48 hrs by MTT colorimetric method; type: functional; details: ATCC 10231, 48 h
Escherichia coli = assay: Antibacterial activity against Escherichia coli ATCC 35218 after 24 hrs by MTT colorimetric method; type: functional; details: ATCC 35218, 24 h

| Structure (SMILES) | IC50 [1] [µM] | MIC50 (Bacillus subtilis) [µg/mL] | MIC50 (Staphylococcus aureus) [µg/mL] | MIC50 (Candida albicans) [µg/mL] | MIC50 (Escherichia coli) [µg/mL] |
| --- | --- | --- | --- | --- | --- |
| NC[C@H]1O[C@H](O[C@H]2[C@H](O)[C@@H](O[C@H]3O[C@H](CO)[C@@H](O)[C@H](N)[C@H]3O)[C@H](N)C[C@@H]2N)[C@H](O)[C@@H](O)[C@@H]1O [KANAMYCIN] |  | 0.48 (≈ 0.991 µM) | 1.2 (≈ 2.48 µM) |  |  |
| CN1CCN(CCOC2=C(c3ccc(Cl)c(Cl)c3)C(=O)OC2)CC1 | > 100 |  |  |  |  |
| O=C1OCC(OCCN2CCCCC2)=C1c1ccc(F)c(F)c1 | > 100 |  |  |  |  |
| COc1ccc(C2=C(OCCN3CCN(C)CC3)COC2=O)cc1OC | > 100 |  |  |  |  |
| CC(=O)N1CCN(c2ccc(OCC3COC(Cn4ccnc4)(c4ccc(Cl)cc4Cl)O3)cc2)CC1 (configuration not stated) [KETOCONAZOLE] |  |  |  | 3.8 (≈ 7.15 µM) |  |
| O=C1OCC(OCCNCc2ccccc2)=C1c1ccccc1 | > 100 |  |  |  |  |
| COc1ccc(C2=C(OCCN3CCCCC3)COC2=O)cc1OC | > 100 |  |  |  |  |
| O=C1OCC(OCCNNc2ccc([N+](=O)[O-])cc2)=C1c1ccccc1 | > 100 |  |  |  |  |
| CC1(C)S[C@@H]2[C@H](NC(=O)Cc3ccccc3)C(=O)N2[C@H]1C(=O)O [PENICILLIN G] |  |  |  |  | 2.7 (≈ 8.07 µM) |
| COc1ccc(C2=C(OCCNC3CCCCC3)COC2=O)cc1OC | > 100 |  |  |  |  |
| O=C1OCC(OCCNC2CCCCC2)=C1c1ccccc1 | 87.4 |  |  |  |  |

More lines, in order of falling IC50 [1], values ahead:

| IC50 [1] [µM] | MIC50 (Bacillus subtilis) [µg/mL] | MIC50 (Staphylococcus aureus) [µg/mL] | MIC50 (Candida albicans) [µg/mL] | MIC50 (Escherichia coli) [µg/mL] | Structure (SMILES) |
| --- | --- | --- | --- | --- | --- |
| 71.9 |  |  |  |  | CCCCNCCOC1=C(c2ccccc2)C(=O)OC1 |
| 53.6 |  |  |  |  | O=C1OCC(OCCN2CCCCC2)=C1c1ccccc1 |
| 37.5 | > 50 | 40.8 (≈ 128 µM) | > 50 | > 50 | COc1cccc(C2=C(OCCN3CCOCC3)COC2=O)c1 |
| 35.5 |  |  |  |  | O=C1OCC(OCCN2CCCC2)=C1c1ccccc1 |
| 32.8 |  |  |  |  | COc1ccc(C2=C(OCCN3CCOCC3)COC2=O)cc1 |
| 29.1 | > 50 | 34.3 (≈ 131 µM) | > 50 | > 50 | CCCNCCOC1=C(c2ccccc2)C(=O)OC1 |
| 25.6 | 47.4 (≈ 155 µM) | 34.3 (≈ 112 µM) | 47.2 (≈ 155 µM) | > 50 | O=C1OCC(OCCN2CCOCC2)=C1c1cccc(O)c1 |
| 24.3 | > 50 | 25.5 (≈ 69.3 µM) | > 50 | > 50 | O=C1OCC(OCCN2CCOCC2)=C1c1cccc(Br)c1 |
| 20.5 |  |  |  |  | O=C1OCC(OCCN2CCOCC2)=C1c1cccc(Cl)c1 |
| 8.6 | > 50 | 16.5 (≈ 54.6 µM) | > 50 | > 50 | CN1CCN(CCOC2=C(c3ccccc3)C(=O)OC2)CC1 |
| 6.2 | 47.4 (≈ 164 µM) | 10.4 (≈ 35.9 µM) | 34.2 (≈ 118 µM) | > 50 | O=C1OCC(OCCN2CCOCC2)=C1c1ccccc1 |
| 2.4 | 15.8 (≈ 42.9 µM) | 3 (≈ 8.15 µM) | 12.7 (≈ 34.5 µM) | > 50 | O=C1OCC(OCCN2CCOCC2)=C1c1ccc(Br)cc1 |
| 0.62 | 8.6 (≈ 26.6 µM) | 1.3 (≈ 4.02 µM) | 2.9 (≈ 8.96 µM) | > 50 | O=C1OCC(OCCN2CCOCC2)=C1c1ccc(Cl)cc1 |
| 0.1 | 2.1 (≈ 6.88 µM) | 0.23 (≈ 0.753 µM) | 1.1 (≈ 3.6 µM) | > 50 | O=C1OCC(OCCN2CCOCC2)=C1c1ccc(O)cc1 |
